Source: PubChem BioAssay
NPY-Y2 antag: NPY-Y2 receptor antagonists, primary screen, cell-based; 140,000 tested, 0.99% active; NPY-Y2 expressing cells, antagonist mode; AID 793, 2007; inhibition, % at 2.7 µM; in the data active = inhibition above about 17%;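 also: 0% = vehicle with agonist challenge and 100% = reference antagonist with challenge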
Target sequence (P49146 whole entry, looked up): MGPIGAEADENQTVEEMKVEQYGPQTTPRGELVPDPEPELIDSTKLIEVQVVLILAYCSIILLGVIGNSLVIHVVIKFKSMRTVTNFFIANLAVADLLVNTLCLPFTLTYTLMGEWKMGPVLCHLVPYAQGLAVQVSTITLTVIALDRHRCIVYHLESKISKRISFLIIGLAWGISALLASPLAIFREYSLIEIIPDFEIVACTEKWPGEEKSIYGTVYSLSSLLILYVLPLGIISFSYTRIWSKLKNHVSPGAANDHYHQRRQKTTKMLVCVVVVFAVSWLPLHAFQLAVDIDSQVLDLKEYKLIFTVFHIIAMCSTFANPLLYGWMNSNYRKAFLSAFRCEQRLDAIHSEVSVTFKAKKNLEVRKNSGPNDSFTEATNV
NPY Y1 blocker: NPY-Y1 receptor antagonists, primary screen, cell-based; Neuropeptide Y receptor type 1 (Homo sapiens), P25929; inhibition, % at 3.6 µM; 200,000 tested, 1% active; HEK293-CNG Y1 cells, membrane potential fluorescence; NPY at EC95, then isoproterenol;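 active = inhibition above the campaign mean inhibition of all tested compounds plus 3 SD, cut at about 20% in these data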;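 also: 0% = DMSO wells given NPY plus isoproterenol and 100% = isoproterenol alone without NPY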
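Test system – HEK293 Y1/CNG channel cell line · Also added – NPY agonist 25 nM, then isoproterenol 1 µM plus Ro 20-1724 25 µM · Compound dosing – one concentration, 3.6 µM, in 0.4% DMSO · Schedule – compound incubation 1 h at room temperature, readout 45 min post-stimulation · Technique – fluorescence, membrane potential probe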
NPY-Y1 PAM-ag: NPY-Y1 receptor potentiators or agonists, primary screen, cell-based | 220,000 tested, 0.37% active | NPY-Y1 expressing cells, potentiator/agonist activation | Neuropeptide Y receptor type 1 (Homo sapiens), P25929 | activation, % at 3.6 µM; in the data active = activation above about 33%, passing the limit was not always enough;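 also: cells stimulated with NPY at EC10 then isoproterenol at EC100; 0% = low agonist plus stimulus and 100% = saturating agonist plus stimulus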
NPY-Y2 PAM-ag: NPY-Y2 potentiators or agonists, primary screen, cell-based | cells expressing NPY-Y2, potentiator/agonist read-out | activation, % at 3.6 µM | 220,000 tested, 0.45% active | Neuropeptide Y receptor type 2 (Homo sapiens), P49146; in the data active = activation above about 27%;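 also: cells stimulated with NPY near EC25 plus isoproterenol at EC100; 0% = vehicle plus submaximal agonist and 100% = vehicle plus saturating agonist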
An asterisk follows results filed as active; . = not tested or not shown. Sampled rows, rich in hits. Any-hit rate of the full collection: about 1.8%.

SMILES	NPY-Y2 antag	NPY Y1 blocker	NPY-Y1 PAM-ag	NPY-Y2 PAM-ag
O=C(N/N=C/c1ccc(Cl)cc1Cl)C(=O)NC1CC1	.	4	-2	-6
CCOC(=O)CSc1nnc(-c2ccccc2OC)o1	2	-2	-8	-5
Cc1ccc(OCCN2CCN(c3ncnc4sc(C)c(C)c34)CC2)cc1	13	9	-68	5
O=C(c1ccc2c(c1)OCO2)N(CC1CCCO1)C1(C(=O)NC2CCCCC2)CCCCC1 (centres undefined)	29*	22*	-10	-7
COc1ccc(CN2C(=O)c3ccccc3C2C(=O)NC2CCCC2)c(OC)c1 (centres undefined)	-1	6	2	4
Cc1ccc2nc(N3C(=O)C(O)=C(C(=O)c4ccco4)C3c3cccs3)sc2c1 (centres undefined)	19*	37*	-32	-20
C=CCN=c1scc(-c2ccc3c(c2)NC(=O)CO3)n1/N=C(\C)c1ccccn1	.	-6	16	34*
COc1ccc(/C=C2\CCCC3C2=NN(C(=O)CSc2n[nH]c(N)n2)C3c2ccc(OC)cc2)cc1 (centres undefined)	.	-1	-65	-62
COc1cc(/C=N/NC(N)=S)ccc1OCC(=O)Nc1ccc(C)c(C)c1	-3	-2	-6	-9
COC(=O)c1ccc(OC)c(CSc2nnc(-c3ccc(C(C)(C)C)cc3)o2)c1	0	5	-15	1
Cc1c(C(=O)Nc2nc3ccccc3[nH]2)oc2ccccc12	5	3	-1	0
Fc1ccc(C(c2nnnn2C2CCCC2)N(Cc2ccco2)CC2CCCO2)cc1 (centres undefined)	43*	32*	-6	5
CCC[N+](CC#Cc1ccccc1)(CCC)CC(=O)c1ccc(Cl)cc1	19*	29*	1	3
COc1ccc(CN2CCC(CO)(Cc3ccccc3)CC2)cc1Cn1cccn1	.	21*	-17	-25
COC(=O)CN1C(c2ccccc2)=Nc2ccc(Cl)cc2C1c1ccccc1 (centres undefined)	22*	27*	-6	-4
CC1(C)CC(CCNC(=O)CCl)(c2ccccc2)CCO1 (centres undefined)	.	.	8	10
Clc1cccc(Nc2nc(-c3ccncc3)cs2)c1	.	-18	46*	51*
Brc1cc2c(cc1Br)OCCOCCOCCOCCO2	.	3	-2	-5
CCN(CC(=O)NCCC1=CCCCC1)S(=O)(=O)c1ccccc1	.	.	9	-3
COc1ccccc1CC(=O)Nc1ccc(-c2noc(COc3cccc(C)c3C)n2)cc1	22*	33*	10	-23
CC1CCCN(CCCOc2ccc(Br)cc2Cl)C1 (centres undefined)	.	21*	-7	-31
CN(C(=O)c1ccc2c(c1)OCO2)C1(C(=O)NC2CCCC2)CCCCC1	2	2	-15	4
COc1ccc(NC(=S)NNC(=S)Nc2cccc(C(F)(F)F)c2)cc1	.	.	43*	27
Cc1ccccc1NC(=O)c1ccc(CN2CCC(Cc3ccccc3)CC2)cc1	13	6	20	38*
O=C(c1ccc(Br)cc1)c1cc([N+](=O)[O-])ccc1N1CCCCC1	17*	38*	-6	-11
SMILES	NPY-Y2 antag	NPY Y1 blocker	NPY-Y1 PAM-ag	NPY-Y2 PAM-ag
COc1ccc(Cn2c(SCc3ccccc3C)nc3cc(OC)c(OC)cc3c2=N)cc1	44*	48*	-17	28
CCc1ccccc1NC(=O)C1c2ccccc2Oc2ccccc21	7	-3	-7	9
O=C(NCc1ccc2c(c1)OCO2)c1cc([N+](=O)[O-])ccc1N1CCCCC1	23*	25*	-21	-1
O=C(/C=C/c1cccc([N+](=O)[O-])c1)NCCc1ccc(F)cc1	9	3	-7	7
Cc1cccc(NS(=O)(=O)c2ccc(NC(=O)CN(c3cc([N+](=O)[O-])ccc3C)S(C)(=O)=O)cc2)c1	-5	-13	50*	42*
Cc1ccc(Cn2c(-c3nonc3N)nc3ccccc32)cc1	21*	23*	-41	-8
COc1cccc(NC(=O)C2(S(=O)(=O)c3ccc(Cl)cc3)CC2)c1	.	.	9	-3
CCOC(=O)c1c(C)c2c(n1C)CCC/C2=N\O	32*	39*	-45	-16
CCC(NC(C)C)C(O)c1ccc(O)c2[nH]c(=O)ccc12 (centres undefined)	3	-4	76*	69*
OC(CNCCc1ccc(C(F)(F)F)cc1)COc1cccc2ccccc12 (centres undefined)	6	-8	60*	46*
COc1ccccc1N1CCN(C(c2ccc(F)cc2)c2nnnn2C(C)C)CC1 (centres undefined)	18*	24*	-13	4
CCCCCn1c(CCCNC(=O)CC)nc2ccccc21	11	2	3	13
O=C(/C=C/c1ccncc1)c1ccc(NC(=O)c2ccccc2F)cc1	1	-3	-31	18
CCOc1ccccc1OCCN1CCC(Cc2ccccc2)CC1	17*	26*	-29	-10
CCCCNC(=O)COC(=O)c1ccc(F)cc1Cl	.	2	6	3
Cc1nc(SCC(=O)NCc2ccco2)c2c3c(sc2n1)CCCC3	24*	25*	-11	-17
CCCCCC1CCC(C(=O)O)CC1 (centres undefined)	12	26*	-38	-13
O=C(N/N=C/c1cccc2nccnc12)c1ccccc1O	.	.	1	9
O=C(Nc1cccc(C(F)(F)F)c1)c1cc(-c2ccc(F)cc2)on1	24*	22*	-22	-4
COc1ccc(OC)c(C(c2nnnn2C2CCCC2)N2CCc3ccccc3C2)c1 (centres undefined)	18*	21*	-17	-5
O=C1c2ccccc2C(=O)N1CCCCCc1nc(-c2ccccc2)no1	12	22*	-19	-5
COc1ccc(C(=O)C(CCCCC(CN(C)C)C(=O)c2ccc(OC)cc2)CN(C)C)cc1 (centres undefined)	22*	21*	-93	-23
Cc1cccc(C)c1NC(=O)C1(N(Cc2ccco2)C(=O)c2ccccn2)CCCC1	5	10	-18	-3
CCNc1nc(NC(C)(C)C)nc(N2CCCCC2)n1	.	-3	50*	30*
CCN(CC(O)COCc1ccc(Cl)cc1)C1CCCCC1 (centres undefined)	.	6	-1	-5
O=C(NC1CCCCCC1)c1cc(S(=O)(=O)N2CCCCC2)ccc1N1CCOCC1	.	21*	-1	-2
CC(C)CCNC(=O)Cn1c(NCCC(C)C)nc2c1c(=O)n(C)c(=O)n2C	1	60*	-12	4
C#CCn1c(S(=O)(=O)Cc2ccc(F)cc2)nc(-c2ccccc2)c1-c1ccccc1	4	21*	0	-14
O=C(O)C(Cc1ccccc1)N1C(=O)/C(=C/c2ccccc2)SC1=S (centres undefined)	16	13	-48	-17
CCC(C)COC(=O)C(C#N)c1nc2ccccc2nc1N1CCCCC1 (centres undefined)	0	8	-2	-1
